Bioassay records (PubChem BioAssay)
Sampled rows, rich in hits. Any-hit rate of the full collection: about 3.5%.
RGS4 block: RGS4 inhibitors, primary screen, cell-based, HEK293 M3R inducible RGS4, calcium flux; Regulator of G-protein signaling 4 (Homo sapiens), P49798; hit rate 0.45% among 310,000; AID 463165, 2010; Fluo-4 calcium flux; active compounds read high; triggered by carbachol at its EC20; B-score at 10 µM;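 active = B-score, a plate-corrected calcium signal, over three deviations above library mean, with baseline fluorescence within five deviations of library mean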;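 note: RGS4 expression induced by doxycycline in cells with stable M3 receptor; B-score is computed from the integrated fluorescence ratio over baseline after carbachol; higher B-score means a larger calcium signal and so more RGS4 inhibition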
Target sequence (P49798 whole entry, looked up): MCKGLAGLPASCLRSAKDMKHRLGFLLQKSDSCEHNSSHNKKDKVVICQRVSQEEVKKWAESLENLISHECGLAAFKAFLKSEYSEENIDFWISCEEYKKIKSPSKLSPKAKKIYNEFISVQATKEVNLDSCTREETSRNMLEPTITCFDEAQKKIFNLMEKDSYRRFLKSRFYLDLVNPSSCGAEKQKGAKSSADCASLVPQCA
MrgX1 antagonist: antagonists of human MrgX1 receptor, primary screen, HEK293 cells, Fluo-4 calcium flux; BAM8-22 antagonism; active compounds read low; B-score at 10 µM; hit rate 1.3% among 310,000; AID 588676, 2011;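 active = calcium-response B-score plate-corrected more than 3 library SD below zero, starting fluorescence within 5 deviations, no agonist response on first addition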;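 note: peak minus trough fluorescence over baseline after final BAM8-22 challenge near maximal dose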
Target sequence (Q96LB2 whole entry, looked up): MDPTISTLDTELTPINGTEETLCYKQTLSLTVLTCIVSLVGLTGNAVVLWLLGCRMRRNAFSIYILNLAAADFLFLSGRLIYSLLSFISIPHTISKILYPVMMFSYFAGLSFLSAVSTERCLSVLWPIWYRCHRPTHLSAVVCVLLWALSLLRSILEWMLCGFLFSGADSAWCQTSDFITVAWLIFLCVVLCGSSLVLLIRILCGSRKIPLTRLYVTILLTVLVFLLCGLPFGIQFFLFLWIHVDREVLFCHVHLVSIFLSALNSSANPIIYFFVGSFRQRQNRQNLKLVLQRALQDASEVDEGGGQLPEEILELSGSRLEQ
RGS4 act: RGS4 potentiators or activators, primary screen, cell-based, HEK293 M3R inducible RGS4, calcium flux; B-score at 10 µM; hit rate 0.92% among 310,000; carbachol calcium flux Fluo4; active compounds read low;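 active = B-score of the integrated calcium signal more than 4 SD below the library mean, with starting fluorescence not abnormally high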;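 note: negative B-score means reduced calcium response which marks RGS4 activation or potentiation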
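Material: Inducible-RGS4 HEK293 cells carrying M3 receptor; also added: carbachol at ECmax as muscarinic agonist stimulus; incubation: compound preincubation 20 min at room temperature before agonist; signal: Fluo4-AM (2 µM) calcium-flux fluorescence, kinetic read; measure: integrated calcium ratio converted to B score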
MrgX1 agonist: agonists of human MrgX1 receptor, primary screen, HEK293 cells, Fluo-4 calcium flux; Mas-related G-protein coupled receptor member X1 (Homo sapiens), Q96LB2; Fluo-4 calcium fluorescence, agonist mode; active compounds read high; B-score at 10 µM; hit rate 0.44% among 310,000;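 active = calcium response B-score plate-corrected fluorescence ratio at least 3 library SD, with starting fluorescence B-score inside 5 SD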
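Test system: HEK293 cells stably expressing human MrgX1 receptor; Input: fifteen thousand cells per well; Dosing: compound delivered in addition one of three; Schedule: overnight seeding, then 1 h dark dye loading; Technique: Fluo-4 NW calcium fluorescence; Measure: B-scored fluorescence response ratio; Controls: positive and negative controls per plate.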
MrgX1 PAM: positive allosteric modulators of MrgX1, primary screen, HEK293 cells, Fluo-4 calcium flux; Mas-related G-protein coupled receptor member X1 (Homo sapiens), Q96LB2; FDSS; active compounds read high; B-score at 10 µM; hit rate 0.63% among 310,000;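 active = plate-corrected calcium response at least 3 library SD above typical, normal starting fluorescence, not activating the receptor alone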;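 note: compound read alongside a low EC10 to EC30 dose of BAM8-22 agonist; peak minus trough fluorescence over baseline measured at the second addition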
The depositor's hits bear a star.

Results for O=[N+]([O-])c1ccc(Oc2cccc(Br)c2)c2ccncc12 ?
RGS4 block: inactive; MrgX1 antagonist: inactive; RGS4 act: inactive; MrgX1 agonist: inactive; MrgX1 PAM: 7.9*

What do the screens show for `Cn1c2ccccc2c(=O)c2c(=O)n(-c3ccccc3)c(C3CCCCC3)nc21`?
RGS4 block: inactive; MrgX1 antagonist: inactive; RGS4 act: inactive; MrgX1 agonist: inactive; MrgX1 PAM: inactive

Results for O=C(CSc1nnc(-c2ccccc2Cl)o1)N1CCOCC1 ?
RGS4 block: inactive; MrgX1 antagonist: inactive; RGS4 act: inactive; MrgX1 agonist: inactive; MrgX1 PAM: inactive

How did CC(=O)NC(NC(=S)Nc1ccc(N=Nc2ccccc2C)cc1C)C(Cl)(Cl)Cl (configuration not stated) do in these assays?
RGS4 block: inactive; MrgX1 antagonist: -4.6*; RGS4 act: inactive; MrgX1 agonist: inactive; MrgX1 PAM: inactive

What do the screens show for `CCN(CC)CCN1c2ccccc2Sc2ccccc21`?
RGS4 block: inactive; MrgX1 antagonist: inactive; RGS4 act: -7.1*; MrgX1 agonist: inactive; MrgX1 PAM: inactive

How did Cc1ccc(C2NC(c3ccc(C)cc3)C(C)C(=NO)C2C)cc1 (configuration not stated) do in these assays?
RGS4 block: inactive; MrgX1 antagonist: inactive; RGS4 act: inactive; MrgX1 agonist: inactive; MrgX1 PAM: 12*

How did CCCCCCCCNC(C)C(O)c1ccc(SC(C)C)cc1 (configuration not stated) do in these assays?
RGS4 block: inactive; MrgX1 antagonist: inactive; RGS4 act: -7*; MrgX1 agonist: inactive; MrgX1 PAM: inactive

Results for O=C(NC1CCCCC1)C(c1ccc(F)cc1)N(CCc1ccccc1)C(=O)CN1C(=O)c2ccccc2S1(=O)=O (configuration not stated) ?
RGS4 block: inactive; MrgX1 antagonist: -8.9*; RGS4 act: inactive; MrgX1 agonist: inactive; MrgX1 PAM: inactive

How did Clc1cccc(OCCN2CCN(CCOc3cccc(Cl)c3)CC2)c1 do in these assays?
RGS4 block: inactive; MrgX1 antagonist: inactive; RGS4 act: inactive; MrgX1 agonist: inactive; MrgX1 PAM: inactive

How did COc1ccc(N/C=C2\C(=O)CCc3c2oc2cc(Cl)c(O)c(Cl)c32)cc1 do in these assays?
RGS4 block: inactive; MrgX1 antagonist: -5*; RGS4 act: inactive; MrgX1 agonist: inactive; MrgX1 PAM: inactive

Results for CCCOc1ccc(C(=O)NNC(=S)NC(=O)c2cc(-c3ccc(Cl)cc3)nc3ccccc23)cc1 ?
RGS4 block: inactive; MrgX1 antagonist: inactive; RGS4 act: -9*; MrgX1 agonist: inactive; MrgX1 PAM: inactive

How did COc1cccc(OC)c1OCCCCN1CCC(Cc2ccccc2)CC1 do in these assays?
RGS4 block: inactive; MrgX1 antagonist: inactive; RGS4 act: inactive; MrgX1 agonist: inactive; MrgX1 PAM: inactive

What do the screens show for `COc1cccc(CNc2ccc(F)c([N+](=O)[O-])c2)c1O`?
RGS4 block: inactive; MrgX1 antagonist: inactive; RGS4 act: inactive; MrgX1 agonist: inactive; MrgX1 PAM: 18*

What do the screens show for `CC(=O)Nc1ccc(S(=O)(=O)NCc2ccc(C(=O)NCCN3CCCCCC3)cc2)cc1`?
RGS4 block: inactive; MrgX1 antagonist: -9.4*; RGS4 act: inactive; MrgX1 agonist: inactive; MrgX1 PAM: inactive

Results for Cn1c(=O)c(C(=O)NCCCc2ccccc2)c(O)c2ccccc21 ?
RGS4 block: inactive; MrgX1 antagonist: inactive; RGS4 act: inactive; MrgX1 agonist: inactive; MrgX1 PAM: inactive

How did CC(=O)N1N=C(c2ccccc2)CC1c1cn(Cc2ccccc2)c2ccccc12 (configuration not stated) do in these assays?
RGS4 block: inactive; MrgX1 antagonist: -4.6*; RGS4 act: inactive; MrgX1 agonist: inactive; MrgX1 PAM: inactive

Results for CCCCCCc1cc2cc(C(N)=O)c(=N)oc2cc1O ?
RGS4 block: inactive; MrgX1 antagonist: inactive; RGS4 act: -8.1*; MrgX1 agonist: inactive; MrgX1 PAM: inactive

What do the screens show for `COc1ccc(-c2nc(CS(=O)CC(=O)N3CCN(C)CC3)c(C)o2)cc1OC` (configuration not stated)?
RGS4 block: inactive; MrgX1 antagonist: inactive; RGS4 act: inactive; MrgX1 agonist: inactive; MrgX1 PAM: inactive

How did NS(=O)(=O)c1ccc(-c2ccc(/C=C3\SC(=S)N(C4CCS(=O)(=O)C4)C3=O)o2)cc1 (configuration not stated) do in these assays?
RGS4 block: inactive; MrgX1 antagonist: -8.6*; RGS4 act: inactive; MrgX1 agonist: inactive; MrgX1 PAM: inactive

How did C#CCOCCOCCOCCNc1nc(N2CCN(C(=O)CCCCCCCCCCNC(=O)Cn3cc(CCCCCN)nn3)CC2)nc(N2CCN(C(=O)CCCCCCCCCCNC(=O)Cn3cc(C[C@@H](C)O)nn3)CC2)n1 do in these assays?
MrgX1 antagonist: -8.3*; MrgX1 agonist: inactive; MrgX1 PAM: inactive

What do the screens show for `CCOC(=O)Cn1cc(C(=O)c2ccco2)c2ccccc21`?
RGS4 block: inactive; MrgX1 antagonist: inactive; RGS4 act: inactive; MrgX1 agonist: inactive; MrgX1 PAM: inactive

How did CCC(=O)NC(=S)Nc1ccc(NC(=O)c2ccc([N+](=O)[O-])cc2Cl)cc1 do in these assays?
RGS4 block: inactive; MrgX1 antagonist: inactive; RGS4 act: inactive; MrgX1 agonist: inactive; MrgX1 PAM: inactive

Results for CCN(CC)S(=O)(=O)c1ccc(Nc2nc3ccccc3n3nnnc23)cc1 ?
RGS4 block: inactive; MrgX1 antagonist: -6.8*; RGS4 act: inactive; MrgX1 agonist: inactive; MrgX1 PAM: 14*

What do the screens show for `CN(C)S(=O)(=O)c1cccc(NC(=O)c2cc3c(cc2Cl)N2CCCCCC2=NS3(=O)=O)c1`?
RGS4 block: inactive; MrgX1 antagonist: inactive; RGS4 act: inactive; MrgX1 agonist: inactive; MrgX1 PAM: inactive

Results for Cc1ccc(C(=O)Nc2ccccc2C(=O)NCc2ccco2)cc1S(=O)(=O)N1CCCCC1 ?
RGS4 block: inactive; MrgX1 antagonist: inactive; RGS4 act: inactive; MrgX1 agonist: inactive; MrgX1 PAM: inactive

How did N#Cc1c(N)nc2c(c1-c1ccncc1)CCCCC2 do in these assays?
RGS4 block: inactive; MrgX1 antagonist: inactive; RGS4 act: inactive; MrgX1 agonist: inactive; MrgX1 PAM: inactive

How did CCN(C(=O)COC(=O)c1c(-c2ccccc2)noc1C)c1c(N)n(Cc2ccccc2)c(=O)[nH]c1=O do in these assays?
RGS4 block: inactive; MrgX1 antagonist: inactive; RGS4 act: inactive; MrgX1 agonist: inactive; MrgX1 PAM: inactive

Results for CCC(=O)Oc1ccc(C/C(=N\O)c2ccc(O)cc2O)o1 ?
RGS4 block: inactive; MrgX1 antagonist: -4.6*; RGS4 act: inactive; MrgX1 agonist: inactive; MrgX1 PAM: inactive
